Data as given in ChEMBL document CHEMBL1148008, “Antimicrobial and cytotoxic activity of agelasine and agelasimine analogs” (Bioorg Med Chem, 2007).
Values after ≈ are worked out from the molar mass of the structure shown.

How the values were obtained:
Escherichia coli = experiment: Antibacterial activity against Escherichia coli ATCC 25922 after 20 hrs by broth microdilution method; type: functional; conditions: ATCC 25922, 20 h
Outline: (§1)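 Strains grown 24 h at 35 °C on tryptone-soya agar. Colonies suspended in saline to 0.5 McFarland, then diluted 1:10 in Mueller-Hinton broth (~10⁷ CFU/mL). Inoculum added to twofold dilutions in broth (final 0.125–32 µg/mL) in triplicate. Incubated aerobically at 35 °C for 20 h. MIC is the lowest concentration giving complete growth inhibition. Repeated at least once; gentamycin/streptomycin served as QC.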

[1] = system: Mycobacterium tuberculosis; experiment: Antimicrobial activity against Mycobacterium tuberculosis at 6.25 ug/mL after 20 hrs by broth microdilution method; type: functional
Staphylococcus aureus = experiment: Antibacterial activity against Staphylococcus aureus ATCC 25923 after 20 hrs by broth microdilution method; type: functional; outline: as §1
[2] = system: Mycobacterium tuberculosis; experiment: Antimicrobial activity against Mycobacterium tuberculosis after 20 hrs by broth microdilution method; type: functional
[3] = Cytotoxicity against RPMI 8226/s cells; type: functional, cell-based; conditions: Homo sapiens, RPMI8226/S
Outline: (§2)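 Fluorometric microculture cytotoxicity assay (FMCA) read-out; IC50 values reported.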

[4] = Cytotoxicity against CEM/s cells; type: functional, cell-based; conditions: Homo sapiens; outline: as §2
U-937/GTB = experiment: Cytotoxicity against U937 GTB cells; type: functional, cell-based; conditions: Homo sapiens; outline: as §2
ACHN = experiment: Cytotoxicity against ACHN cells; type: functional, cell-based; conditions: Homo sapiens; outline: as §2

Compound | MIC (Escherichia coli) [µg/mL] | inhibition at 6.25 µg/mL [1] [%] | MIC (Staphylococcus aureus; ATCC 25923, 20 h) [µg/mL] | MIC [2] [µg/mL] | IC50 [3] [µM] | IC50 [4] [µM] | IC50 (U-937/GTB) [µM] | IC50 (ACHN) [µM] | MIC (Staphylococcus aureus) [µg/mL]
C/N=c1\ncn(C)c2ncn(C/C=C(\C)CC/C=C(\C)CC/C=C(\C)CCC=C(C)C)c12 | 16 (≈ 36.7 µM) | 94 | 3 (≈ 6.89 µM) | 3.13 (≈ 7.18 µM) | > 80 | > 80 | > 80 | > 80 | –
GENTAMICIN | – | – | – | – | – | – | – | – | 0.1
C=CC[n+]1cn(C)c2nc[nH]/c(=N\OC)c21 | > 32 | – | > 32 | – | > 80 | > 80 | > 80 | > 80 | –
CC(C)=CCC/C(C)=C/CC/C(C)=C/CC/C(C)=C/Cn1cnc2nc[nH]/c(=N\OCc3ccccc3)c21 | > 32 | 40 | > 32 | – | 10.9 | 20.4 | 11.2 | 27.4 | –
CC(C)=CCC/C(C)=C/CC/C(C)=C/CC/C(C)=C/C[n+]1cn(C(c2ccccc2)c2ccccc2)c2nc[nH]/c(=N\OCc3ccccc3)c21 | > 32 | 78 | 8 | – | 59 | 9.11 | 4.24 | 17.2 | –
CO/N=c1\[nH]cnc2c1[n+](C/C=C(\C)CC/C=C(\C)CC/C=C(\C)CCC=C(C)C)cn2Cc1ccccc1 | > 32 | 99 | > 32 | 1.56 | 1.04 | 2.24 | 1.07 | 3.4 | –
COc1cccc2c1C(=O)c1c(O)c3c(c(O)c1C2=O)C[C@@](O)(C(=O)CO)C[C@@H]3O[C@H]1C[C@H](N)[C@H](O)[C@H](C)O1 [DOXORUBICIN] | – | – | – | – | 0.13 | 0.18 | 0.11 | 14.2 | –
CC(C)=CCC/C(C)=C/CC/C(C)=C/C[n+]1cn(C)c2ncnc(N)c21.[Cl-] | > 32 | 13 | > 32 | – | > 80 | > 80 | > 80 | > 80 | –
CO/N=c1\[nH]cnc2c1[n+](C/C=C(\C)CC/C=C(\C)CCC1CCCCC1)cn2C | 16 | – | 6 | – | – | – | – | – | –
C/C(=C\C[n+]1cn(C)c2ncnc(N)c21)CCCC(C)CCCC(C)CCCC(C)C (stereo unspecified) | > 32 | 99 | 4 | 6.25 | 2.41 | 5.82 | 3.18 | 11.3 | –
CO[C@H]1/C=C/O[C@@]2(C)Oc3c(C)c(O)c4c(O)c(c(/C=N/N5CCN(C)CC5)c(O)c4c3C2=O)NC(=O)/C(C)=C\C=C\[C@H](C)[C@H](O)[C@@H](C)[C@@H](O)[C@@H](C)[C@H](OC(C)=O)[C@@H]1C [RIFAMPIN] | – | – | – | 0.25 (≈ 0.304 µM) | – | – | – | – | –
CO/N=c1\[nH]cnc2c1[n+](C/C=C(\C)CC/C=C(\C)CC/C=C(\C)CCC=C(C)C)cn2C(c1ccccc1)c1ccccc1 | > 32 | 99 | 8 | 3.13 | 2.6 | 3.54 | 1.97 | 4.75 | –
CO/N=c1\[nH]cnc2c1[n+](C/C=C(\C)CC/C=C(\C)CC/C=C(\C)CCC=C(C)C)cn2CCC#N | > 32 | 100 | 4 | > 6.25 | 3.96 | 5.36 | 3.33 | 11.4 | –
Cn1cnc2c(N)[n+](Cc3ccccc3)cnc21.[Br-] | > 32 | 0 | > 32 | – | – | – | – | – | –
Cn1c[n+](Cc2ccccc2)c2ccccc21 | – | 19 | – | – | – | – | – | – | –
CO/N=c1\[nH]cnc2c1[n+](C/C=C(\C)CC/C=C(\C)CC/C=C(\C)CCC=C(C)C)cn2C(C)C | – | 100 | – | 1.56 | 0.886 | 2.05 | 1.1 | 2.45 | –

Compound | MIC (Escherichia coli) [µg/mL] | inhibition at 6.25 µg/mL [1] [%] | MIC (Staphylococcus aureus; ATCC 25923, 20 h) [µg/mL] | MIC [2] [µg/mL] | IC50 [3] [µM] | IC50 [4] [µM] | IC50 (U-937/GTB) [µM] | IC50 (ACHN) [µM] | MIC (Staphylococcus aureus) [µg/mL]
CC(C)=CCC/C(C)=C/CC/C(C)=C/CC/C(C)=C/C[n+]1cn(CCC#N)c2nc[nH]/c(=N\OCc3ccccc3)c21 | > 32 | 86 | > 32 | – | 9.46 | 19.1 | 24.2 | 38.9 | –
C/C(=C\C[n+]1cn(C)c2nc[nH]/c(=N\OCc3ccccc3)c21)CCCC(C)CCCC(C)CCCC(C)C (stereo unspecified) | > 32 | 72 | > 32 | – | 7.07 | 6.3 | 10.8 | 20.5 | –
C=CCn1c[n+](C/C=C(\C)CC/C=C(\C)CC/C=C(\C)CCC=C(C)C)c2/c(=N/OC)[nH]cnc21 | > 32 | 100 | > 32 | 3.13 | 1.25 | 2.94 | 1.39 | 4.61 | –
CC(C)=CCC/C(C)=C/CC/C(C)=C/CC/C(C)=C/Cn1cnc2ncnc(Cl)c21 | > 32 | 33 | > 32 | – | 5.2 | 6.79 | 5.07 | 6.75 | –
Cn1c[n+](Cc2ccccc2)c2/c(=N/OC(C)(C)C)[nH]cnc21 | – | 53 | – | – | – | – | – | – | –
Cn1cnc(=N)c2c1ncn2Cc1ccccc1 | – | 0 | – | – | – | – | – | – | –
CC(C)=CCC/C(C)=C\CC/C(C)=C/C[n+]1cn(C)c2ncnc(N)c21.[Cl-] | > 32 | 8 | 32 | – | – | – | – | – | –
CC(=O)O[C@H]1C(=O)[C@@]2(C)[C@H]([C@H](OC(=O)c3ccccc3)[C@]3(O)C[C@H](OC(=O)[C@H](O)[C@@H](NC(=O)c4ccccc4)c4ccccc4)C(C)=C1C3(C)C)[C@]1(OC(C)=O)CO[C@@H]1C[C@@H]2O [PACLITAXEL] | – | – | – | – | 0.007 | 0.007 | 0.0059 | 31.5 | –
CC(C)=CCC/C(C)=C/CC/C(C)=C/CC/C(C)=C/C[n+]1cnc2c(ncn2C)c1N.[Br-] | > 32 | 72 | 8 | – | 18.6 | 20.8 | 39.4 | > 80 | –
CO/N=c1\[nH]cnc2c1[n+](Cc1ccccc1)cn2C | > 32 | 4 | > 32 | – | > 80 | > 80 | > 80 | > 80 | –
CO/N=c1\[nH]cnc2ncn(C/C=C(\C)CC/C=C(\C)CC/C=C(\C)CCC=C(C)C)c12 | > 32 | 74 | > 32 | – | 3 | 5.69 | 3.31 | 18.1 | –
Cn1cc[n+](Cc2ccccc2)c1 | – | 19 | – | – | – | – | – | – | –
CO/N=c1\[nH]cnc2c1[n+](C/C=C(\C)CCC=C(C)C)cn2C | > 32 | – | > 32 | – | 18.4 | 27.4 | 17.5 | > 80 | –
Cn1c[n+](Cc2ccccc2)c2/c(=N/OCc3ccccc3)[nH]cnc21 | – | 0 | – | – | – | – | – | – | –
CC(C)=CCC/C(C)=C/CC/C(C)=C/CC/C(C)=C/Cn1cnc2c1C(=N)NCN2C | 16 (≈ 37.8 µM) | 99 | 8 (≈ 18.9 µM) | – | 18.2 | 21.7 | > 80 | > 80 | –
CO/N=c1\[nH]cnc2c1[n+](C/C=C(\C)CCCC(C)CCCC(C)CCCC(C)C)cn2C (stereo unspecified) | > 32 | 56 | > 32 | – | 3.75 | 7.92 | 5.4 | 16.9 | –
